In ChEMBL document CHEMBL1136228 (Bioorg Med Chem Lett, 2003):
“And” between values parts separate entries of the source, which are not always exact repeats. Equal entries are not always repeated.

Assays:
[1] = target: T1, Peroxisome proliferator-activated receptor alpha (Homo sapiens, UniProt Q07869)
T1 sequence (Q07869 whole entry): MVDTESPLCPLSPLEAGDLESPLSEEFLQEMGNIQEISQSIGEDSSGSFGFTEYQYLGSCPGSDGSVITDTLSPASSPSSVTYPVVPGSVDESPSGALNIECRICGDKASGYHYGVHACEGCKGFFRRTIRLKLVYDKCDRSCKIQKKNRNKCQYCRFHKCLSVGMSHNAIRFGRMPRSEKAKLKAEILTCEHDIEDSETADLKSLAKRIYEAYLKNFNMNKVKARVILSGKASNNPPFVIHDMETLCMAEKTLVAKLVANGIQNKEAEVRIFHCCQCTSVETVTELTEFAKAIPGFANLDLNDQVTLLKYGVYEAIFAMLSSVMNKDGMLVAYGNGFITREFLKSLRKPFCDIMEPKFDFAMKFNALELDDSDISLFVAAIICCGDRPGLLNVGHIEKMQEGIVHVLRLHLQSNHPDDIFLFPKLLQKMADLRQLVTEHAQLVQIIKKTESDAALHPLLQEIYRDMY

[2] = target: T2, Peroxisome proliferator-activated receptor gamma (Homo sapiens, UniProt P37231)
T2 sequence (P37231 whole entry): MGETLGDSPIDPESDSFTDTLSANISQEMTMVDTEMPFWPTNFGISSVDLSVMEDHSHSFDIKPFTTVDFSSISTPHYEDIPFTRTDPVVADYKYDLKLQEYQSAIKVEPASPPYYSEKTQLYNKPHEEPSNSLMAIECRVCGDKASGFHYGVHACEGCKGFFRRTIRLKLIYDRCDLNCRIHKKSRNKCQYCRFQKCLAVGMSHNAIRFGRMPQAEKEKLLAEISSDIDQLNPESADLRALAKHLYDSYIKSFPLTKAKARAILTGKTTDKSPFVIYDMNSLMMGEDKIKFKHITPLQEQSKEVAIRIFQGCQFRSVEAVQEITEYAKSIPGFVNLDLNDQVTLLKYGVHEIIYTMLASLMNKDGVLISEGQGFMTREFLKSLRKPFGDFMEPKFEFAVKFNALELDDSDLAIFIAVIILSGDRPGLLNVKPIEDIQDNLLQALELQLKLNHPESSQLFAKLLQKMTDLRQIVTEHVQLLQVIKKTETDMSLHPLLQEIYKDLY

Rattus norvegicus [3] = test: Total Cholesterol change in Sprague-Dawley rat after 30 mg/kg peroral administration; details: route oral
Mus musculus [4] = test: Fasting plasma glucose levels after 30 mg/kg peroral administration in db/db Mouse; assay type: functional; details: route oral
Method in brief: (§1)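 db/db (lepr db-3J/lepr db-3J) mice dosed orally once daily for 11 days; fasting plasma glucose measured at day 11. Correction is expressed as mean glucose lowering, as a percentage of the difference between vehicle-treated db/db and lean control mice.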

Rattus norvegicus [5] = test: Heart weight of Sprague-Dawley rat after 30 mg/kg peroral administration; details: route oral
[6] = Bioavailability was determined in rat; assay type: ADME, organism-based; details: in vivo
[7] = target: T1, Peroxisome proliferator-activated receptor alpha; remark: listed apart in the source
Rattus norvegicus [8] = test: Triglyceride change in Sprague-Dawley rat after 30 mg/kg peroral administration; details: route oral
Rattus norvegicus [9] = test: Brown adipose tissue weight in Sprague-Dawley rat after 30 mg/kg peroral administration; details: route oral
Rattus norvegicus [10] = test: Body weight of Sprague-Dawley rat after 30 mg/kg peroral administration; details: route oral
[11] = target: T2, Peroxisome proliferator-activated receptor gamma; remark: listed apart in the source
Mus musculus [12] = test: Fasting plasma glucose level after 10 mg/kg peroral administration in db/db Mouse; assay type: functional; details: route oral
Method in brief: as §1

Mus musculus [13] = test: Fasting plasma glucose levels after 3 mg/kg peroral administration in db/db Mouse; assay type: functional; details: route oral
Method in brief: as §1

[14] = target: T2, Peroxisome proliferator-activated receptor gamma; test: Binding affinity towards human peroxisome proliferator activated receptor gamma (PPAR gamma) was determined by HTRF assay; weakly active
[15] = target: T2, Peroxisome proliferator-activated receptor gamma; test: Binding affinity towards peroxisome proliferator activated receptor gamma (PPAR gamma); weakly active
[16] = target: T1, Peroxisome proliferator-activated receptor alpha; test: Binding affinity towards peroxisome proliferator activated receptor alpha (PPAR alpha); weakly active
[17] = target: T1, Peroxisome proliferator-activated receptor alpha; test: Binding affinity towards human peroxisome proliferator activated receptor alpha (PPAR alpha) by HTRF assay; Weakly active
Rattus norvegicus [18] = test: Body weight of Sprague-Dawley rat after 150 mg/kg peroral administration; details: route oral
Rattus norvegicus [19] = test: Total Cholesterol change in Sprague-Dawley rat after 150 mg/kg peroral administration; details: route oral
[20] = target: T2, Peroxisome proliferator-activated receptor gamma; test: Binding affinity towards peroxisome proliferator activated receptor gamma (PPAR gamma); Not active
Method in brief: (§2)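 Scintillation proximity (SPA) radioligand binding assay run at 15 C. The IC50 is converted to an apparent Ki with the Cheng-Prusoff equation.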

Mus musculus [21] = test: Fasting plasma glucose levels after 150 mg/kg peroral administration in db/db Mouse; assay type: functional; details: route oral
Method in brief: as §1

Rattus norvegicus [22] = test: Heart weight of Sprague-Dawley rat after 150 mg/kg peroral administration; details: route oral
Rattus norvegicus [23] = test: Triglyceride change in Sprague-Dawley rat after 150 mg/kg peroral administration; details: route oral
Rattus norvegicus [24] = test: Brown adipose tissue weight in Sprague-Dawley rat after 150 mg/kg peroral administration; details: route oral
[25] = target: T1, Peroxisome proliferator-activated receptor alpha; test: Binding affinity towards human peroxisome proliferator activated receptor gamma (PPAR alpha) by HTRF assay; Weakly active
[26] = target: T1, Peroxisome proliferator-activated receptor alpha; test: Binding affinity towards peroxisome proliferator activated receptor alpha (PPAR alpha); Not active
Method in brief: as §2

[27] = target: T1, Peroxisome proliferator-activated receptor alpha; test: Binding affinity towards human peroxisome proliferator activated receptor alpha (PPAR alpha) by HTRF assay; Not active

In the case of `CCCc1cc(C(=O)OC)cc(Cl)c1OC(C(=O)O)c1ccccc1` (stereo not drawn), the Ki [1] is reported as 57 nM and the Ki [2] is reported as 8530 nM.

`CCCc1cc2c(C(F)(F)F)noc2c(CCC)c1OC(C(=O)O)c1ccccc1` (stereo not drawn) gave a Change (Rattus norvegicus [3]) of -27%, an FPG correction (Mus musculus [4]) of 91% and a Heart weight (Rattus norvegicus [5]) of 1.05 g. For the same molecule, the Ki [1] was 37 nM, the bioavailability [6] was 11% and the EC50 [7] was 15 nM. For the same molecule, the Change (Rattus norvegicus [8]) was -52%, the Ki [2] was 956 nM and the BAT weight (Rattus norvegicus [9]) was 0.28 g. The Body weight (Rattus norvegicus [10]) was 276 g and the EC50 [11] was 365 nM.

In the case of `CCCc1cc2c(C(F)(F)F)noc2c(CCC)c1OC(C(=O)O)c1ccc(C(C)C)cc1` (stereo not drawn), the FPG correction (Mus musculus [12]) is reported as 61% and the FPG correction (Mus musculus [13]) is reported as 31%.

With `CCCc1cc2c(CC)noc2c(CCC)c1OC(C(=O)O)c1ccccc1` (stereo not drawn) the Ki [1] was 61 nM, the EC50 [7] was 80 nM and the Ki [2] was 2680 nM. The EC50 [11] was 560 nM.

In the case of `CCCc1cc2c(C(F)(F)F)noc2c(CCC)c1OC(C(=O)O)c1ccc(OCc2ccccn2)cc1` (stereo not drawn), the Change (Rattus norvegicus [3]) is reported as -38%, the FPG correction (Mus musculus [4]; 30 mg/kg) is reported as 90% and 51% and the Heart weight (Rattus norvegicus [5]) is reported as 1.15 g. For the same molecule, the Ki [1] was 64 nM, the EC50 [7] was 19 nM and the Change (Rattus norvegicus [8]) was -47%. It also gave a Ki [2] of 268 nM, a BAT weight (Rattus norvegicus [9]) of 0.42 g and a Body weight (Rattus norvegicus [10]) of 297 g. For the same molecule, the EC50 [11] was 47 nM.

With `CCCc1cc(C(=O)OC)cc(C)c1OC(C(=O)O)c1ccccc1` (stereo not drawn) the Ki [1] was 28 nM and the Ki [2] was 5940 nM.

With `CCCc1cc2c(C(F)(F)F)noc2c(CCC)c1OC(C(=O)O)c1ccc(Cl)cc1` (stereo not drawn) the Change (Rattus norvegicus [3]) was -23%, the Heart weight (Rattus norvegicus [5]) was 1.17 g and the Ki [1] was 105 nM. For the same molecule, the FPG correction (Mus musculus [12]) was 74%, the EC50 [7] was 10 nM and the Change (Rattus norvegicus [8]) was -56%. The Ki [2] was 175 nM, the FPG correction (Mus musculus [13]) was 31% and the BAT weight (Rattus norvegicus [9]) was 0.22 g. For the same molecule, the Body weight (Rattus norvegicus [10]) was 297 g and the EC50 [11] was 110 nM.

For `CCCc1c(OC(C(=O)O)c2ccccc2)ccc(C(=O)CC)c1O` (stereo not drawn), the Ki [14] was “Partially active”, the Ki [15] was “Partially active” and the Ki [16] was “Partially active”.

With `CC(C)(Oc1ccc(C(=O)c2ccc(Cl)cc2)cc1)C(=O)O` [FENOFIBRIC ACID] the Ki [17] was “Partially active”, the Ki [1] was 35000 nM and the Body weight (Rattus norvegicus [18]) was 308 g. The Change (Rattus norvegicus [19]) was -18%, the Ki [20] was “Not Active” and the FPG correction (Mus musculus [21]) was 17%. The Heart weight (Rattus norvegicus [22]) was 1.18 g, the Change (Rattus norvegicus [23]) was -23% and the BAT weight (Rattus norvegicus [24]) was 0.33 g.

With `Cc1cccc(Nc2cc(Cl)nc(SCC(=O)O)n2)c1C` [PIRINIXIC ACID] the FPG correction (Mus musculus [4]) was 20%, the EC50 [25] was “Partially active” and the Ki [20] was “Not Active”. For the same molecule, the Ki [26] was “Not Active”.

With `CN(CCOc1ccc(CC2SC(=O)NC2=O)cc1)c1ccccn1.O=C(O)/C=C\C(=O)O` (stereo not drawn) [ROSIGLITAZONE MALEATE] the Change (Rattus norvegicus [3]) was 1%, the Ki [27] was “Not Active” and the Ki [26] was “Not Active”. For the same molecule, the BAT weight (Rattus norvegicus [9]; 30 mg/kg) was 0.74 g and 0.63 g and the Body weight (Rattus norvegicus [10]; 30 mg/kg) was 310 g and 322 g.
